Laboratory results as given in ChEMBL document CHEMBL5104216, “Fragment-Sized Thiazoles in Fragment-Based Drug Discovery Campaigns: Friend or Foe?” (ACS Med Chem Lett, 2022).

Key:
[1] = Aqueous stability of the compound at pH 7.4 measured after 60 mins by spectrophotometric analysis; type: physicochemical; settings: buffer, pH 7.4, 1 h
Outline: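 Followed by spectrophotometry as changes in the compound absorption spectrum over time in 50 mM Tris-HCl pH 7.4, 0.5 mM EDTA, read after 60 min in 96-well microplate format. Compounds with low absorbance were not evaluated.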

[2] = target: UDP-N-acetylglucosamine 1-carboxyvinyltransferase (Escherichia coli K-12) (UniProt P0A749); experiment: Inhibition of recombinant Escherichia coli MurA assessed as residual activity at 500 uM using UDP-N-acetylglucosamine as substrate and measured by malachite green based colorimetric assay relative to control
Outline: (§1)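 Screened at 500–625 μM with malachite green colorimetric read-out. Activity threshold was <50% residual activity.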

[3] = target: Replicase polyprotein 1ab (Severe acute respiratory syndrome coronavirus 2) (UniProt P0DTD1); experiment: Inhibition of recombinant SARS-CoV-2 3CLpro expressed in Escherichia coli NiCo21(DE3) assessed as residual activity at 500 uM using DABCYL-KTSAVLQSGFRKME-EDANS as substrate preincubated for 30 mins in presence of 1mM DTT followed by substrate addition and measured by FRET assay relative to control
Outline: (§2)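 Kinetic fluorescence read-out of cleavage of a FRET substrate carrying a DABCYL–EDANS pair. Compounds were tested at 500–625 μM, and <50% residual activity was taken as the activity threshold. To exclude false positives, absorbance at the excitation and emission wavelengths and autofluorescence of the compounds were measured.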

[4] = Redox activity of compound assessed as redox index at 100 uM measured by HRP-PR assay; type: physicochemical
Outline: (§3)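 H2O2 from redox cycling, with or without DTT, detected with horseradish peroxidase-phenol red (HRP-PR).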

[5] = Redox activity of compound assessed as redox index at 10 uM measured by resazurin assay; type: physicochemical
Outline: (§4)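 Free radicals formed by redox cycling with DTT detected with resazurin by fluorimetric read-out. Spectral interference checked.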

[6] = system: Mycobacterium tuberculosis; experiment: Inhibition of Mycobacterium tuberculosis MetAP1a assessed as residual activity at 625 uM using L-methionine 7-amido-4-methylcoumarin as fluorogenic substrate and measured by fluorescence based assay
Outline: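 Kinetic fluorescence assay in which the enzyme hydrolyses L-methionine 7-amido-4-methylcoumarin to fluorescent 7-amino-4-methylcoumarin. Compounds were tested at 500–625 μM, and activity was called at <50% residual activity. Spectral interference was checked by measuring absorbance at the excitation and emission wavelengths and compound autofluorescence.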

[7] = Redox activity of compound assessed as redox index at 100 uM in presence of 100 uM TCEP measured by H2DCFDA assay; type: physicochemical
Outline: (§5)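 Reactive oxygen species, with or without the reducing agent TCEP, detected with the fluorescent probe H2DCFDA. Compound spectral interference (autofluorescence) checked under the assay conditions.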

[8] = target: UDP-N-acetylglucosamine 1-carboxyvinyltransferase (Escherichia coli K-12) (UniProt P0A749); experiment: Inhibition of recombinant Escherichia coli MurA assessed as residual activity at 500 uM using UDP-N-acetylglucosamine as substrate preincubated for 30 mins followed by substrate addition and measured by malachite green based colorimetric assay relative to control
Outline: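 E. coli MurA at 500–625 μM with 30 min preincubation before substrate addition. Malachite green colorimetric read-out. Activity threshold was <50% residual activity.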

[9] = target: Replicase polyprotein 1ab (Severe acute respiratory syndrome coronavirus 2) (UniProt P0DTD1); experiment: Inhibition of recombinant SARS-CoV-2 3CLpro expressed in Escherichia coli NiCo21(DE3) assessed as residual activity at 500 uM using DABCYL-KTSAVLQSGFRKME-EDANS as substrate preincubated for 30 mins followed by substrate addition and measured by FRET assay relative to control; outline: as §2
[10] = Redox activity of compound assessed as redox index at 100 uM in presence of 1 mM DTT measured by HRP-PR assay; type: physicochemical; outline: as §3
[11] = target: D-alanine--D-alanine ligase B (Escherichia coli K-12) (UniProt P07862); experiment: Inhibition of recombinant Escherichia coli DdlB assessed as residual activity at 500 uM using D-alanine as substrate incubated for 20 mins and measured by malachite green based colorimetric assay relative to control; outline: as §1
[12] = Redox activity of compound assessed as redox index at 100 uM measured by H2DCFDA assay; type: physicochemical; outline: as §5
[13] = target: UDP-N-acetylglucosamine 1-carboxyvinyltransferase (Escherichia coli K-12) (UniProt P0A749); experiment: Inhibition of recombinant Escherichia coli MurA assessed as residual activity at 500 uM using UDP-N-acetylglucosamine as substrate preincubated for 30 mins in presence of 1 mM DTT followed by substrate addition and measured by malachite green based colorimetric assay relative to control
[14] = Redox activity of compound assessed as redox index at 1 uM measured by resazurin assay; type: physicochemical; outline: as §4

UDP-N-acetylglucosamine 1-carboxyvinyltransferase (Escherichia coli K-12), sequence (P0A749 whole entry): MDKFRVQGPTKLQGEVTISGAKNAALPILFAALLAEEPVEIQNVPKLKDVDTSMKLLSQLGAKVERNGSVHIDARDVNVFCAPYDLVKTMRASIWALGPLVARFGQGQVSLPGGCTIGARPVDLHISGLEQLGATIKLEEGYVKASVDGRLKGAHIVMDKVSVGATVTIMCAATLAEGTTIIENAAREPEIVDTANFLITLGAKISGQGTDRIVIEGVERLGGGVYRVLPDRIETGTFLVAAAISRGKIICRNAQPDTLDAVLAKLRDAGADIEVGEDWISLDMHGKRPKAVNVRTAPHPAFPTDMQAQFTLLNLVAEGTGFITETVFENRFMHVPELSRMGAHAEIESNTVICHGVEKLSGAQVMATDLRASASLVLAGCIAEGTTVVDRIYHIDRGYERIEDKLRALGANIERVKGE

Structure (SMILES)	Stability [1]	Activity [2] [%]	Activity [3] [%]	Activity_index [4]	Activity_index [5]	Activity [6] [%]	Activity_index [7]	Activity [8] [%]	Activity [9] [%]	Activity_index [10]	Activity [11] [%]	Activity_index [12]	Activity [13] [%]	Activity_index [14]
Nc1nc(-c2ccncc2)cs1	Stable	86.7	77.8	0.8	1	110	1.2	56.7	91.9	1	96	1.1	103	1
O=C(O)c1csc(Br)n1	Stable	102	73.7	1	0.9	81.7	1	96	73.6	1	92	1	101	0.9
Nc1nnc(C2CC2)s1	Stable	3.5	79.3	1.1	0.9	92.5	1.2	2.2	34.2	1.1	96	1.2	99.8	0.9
COC(=O)c1cnc(Br)s1	Stable	96.6	92.9	1	1.1	99.2	1.1	93	100	1	96	1	102	1
Cc1nc(-c2ccc(C(=O)O)cc2)cs1	Stable	102	81.2	1	1.1	136	0.9	113	149	1	94	0.9	101	0.9
CCOC(=O)c1cnc(Br)s1	Stable	60.1	66.4	1	1	92.3	1.1	14.9	10.2	1	90	0.9	103	0.9
COC(=O)CC(=O)Nc1ncc(Br)s1	Stable	97.9	86	1	0.9	78.2	1	60.9	95.3	1	88	1.2	107	1
Brc1cscn1	–	100	80.1	1	1	83.5	0.8	106	91.4	1	97	0.8	102	0.9
CCOC(=O)Cc1csc(Br)n1	–	86.7	70.8	1	0.9	89.6	0.9	66.7	72	1	95	1	–	0.9
Nc1nc(CC(=O)O)cs1	Stable	90.8	84.2	1.1	1	125	0.9	79.4	105	1	96	1.1	99.2	0.9
O=C(O)Cc1csc(Br)n1	–	105	68.6	1	1	86.1	1	72.1	77.1	1	103	0.9	106	0.9
CNc1nnc(C(F)(F)F)s1	Stable	99.5	82.3	1	1	101	1.1	113	147	1	98	1.2	102	1
Clc1nccs1	Stable	18.9	73.8	1	0.9	122	0.9	0.8	23.1	1	93	1	107	1
Nc1nnc(C(F)(F)F)s1	Stable	56.9	82.9	1	1	142	0.9	18	66.8	1	100	1	101	0.9
Nc1ccc(S(=O)(=O)Nc2nccs2)cc1 [SULFATHIAZOLE]	Stable	96.5	74.2	1	1	94	1.1	82.3	71.7	1	94	1.2	100	0.9
Cc1nc(Br)sc1C(=O)O	Stable	72.4	92.9	1	0.9	43.4	1.1	18.5	100	1	94	1.2	102	0.9
CC(=O)c1nc(C)cs1	–	102	78.4	1	0.9	136	0.8	93.9	106	1	92	1	93.5	0.9
O=C(O)c1nc(Br)cs1	–	97.3	85.1	1	0.9	111	0.9	90	88.3	1	84	1	106	0.9
